# pEC50, pIC50: −log10 of the molar value.
# What was measured:
# [1] = AUC (0 to 8 hrs) in Sprague-Dawley rat at 5 mg/kg, po; format: ADME, organism-based; parameters: time < 8 hr, dose 5 mg/kg, route oral; conditions: plasma
# [2] = Half life in rats after 2 mg/kg intravenous dose; format: ADME, organism-based; parameters: dose 2 mg/kg, route intravenous; conditions: Sprague-Dawley, rat, in vivo
# Method in brief: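 Rats dosed iv 2 mg/kg (n = 2) or po 5 mg/kg (n = 3) in 10% NMP, 10% Cremophor, 80% pH 4.63 buffer. PK parameters derived from iv dosing, reported as mean ± SD.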
# [3] = target: Calcium/calmodulin-dependent protein kinase type 1D (Homo sapiens) (UniProt Q8IU85); test: Inhibition of CaMK1delta; conditions: concentration not given here
# Calcium/calmodulin-dependent protein kinase type 1D (Homo sapiens), sequence (Q8IU85 whole entry, looked up): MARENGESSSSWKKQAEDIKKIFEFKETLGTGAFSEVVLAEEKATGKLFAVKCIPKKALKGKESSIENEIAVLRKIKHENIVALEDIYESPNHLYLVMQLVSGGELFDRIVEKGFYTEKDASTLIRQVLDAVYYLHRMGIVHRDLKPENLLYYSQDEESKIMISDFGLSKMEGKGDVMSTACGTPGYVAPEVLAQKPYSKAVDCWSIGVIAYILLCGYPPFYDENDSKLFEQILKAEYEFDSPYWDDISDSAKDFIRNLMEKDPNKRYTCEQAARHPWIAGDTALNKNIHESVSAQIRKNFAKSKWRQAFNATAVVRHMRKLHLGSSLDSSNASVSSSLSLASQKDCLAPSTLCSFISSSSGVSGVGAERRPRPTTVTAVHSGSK
# Method in brief: (§1)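 Selectivity screen run externally (Invitrogen SelectScreen). Percent inhibition measured at 1 μM compound, mean of 2 measurements.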
# [4] = target: Calcium/calmodulin-dependent protein kinase type II subunit delta (Homo sapiens) (UniProt Q13557); test: Inhibition of human CaMK2delta; conditions: concentration not given here; method in brief: as §1
# Calcium/calmodulin-dependent protein kinase type II subunit delta (Homo sapiens), sequence (Q13557 whole entry): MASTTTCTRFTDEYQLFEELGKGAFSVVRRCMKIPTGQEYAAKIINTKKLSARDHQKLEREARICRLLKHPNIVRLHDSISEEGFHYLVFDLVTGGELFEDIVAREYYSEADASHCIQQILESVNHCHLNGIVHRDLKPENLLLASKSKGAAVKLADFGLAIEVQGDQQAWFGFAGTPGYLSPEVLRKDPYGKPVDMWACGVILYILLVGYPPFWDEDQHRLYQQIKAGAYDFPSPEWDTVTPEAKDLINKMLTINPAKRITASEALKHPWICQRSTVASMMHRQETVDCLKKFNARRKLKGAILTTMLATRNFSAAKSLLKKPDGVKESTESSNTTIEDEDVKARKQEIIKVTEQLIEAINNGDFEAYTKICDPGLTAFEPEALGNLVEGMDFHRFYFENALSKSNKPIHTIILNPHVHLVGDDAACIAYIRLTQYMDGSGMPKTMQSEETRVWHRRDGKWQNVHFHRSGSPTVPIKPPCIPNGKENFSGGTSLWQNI
# [5] = target: T1, Calcium/calmodulin-dependent protein kinase type IV (Homo sapiens) (UniProt Q16566); test: Inhibition of human CaMK4; conditions: concentration not given here; method in brief: as §1
# T1 sequence (whole entry): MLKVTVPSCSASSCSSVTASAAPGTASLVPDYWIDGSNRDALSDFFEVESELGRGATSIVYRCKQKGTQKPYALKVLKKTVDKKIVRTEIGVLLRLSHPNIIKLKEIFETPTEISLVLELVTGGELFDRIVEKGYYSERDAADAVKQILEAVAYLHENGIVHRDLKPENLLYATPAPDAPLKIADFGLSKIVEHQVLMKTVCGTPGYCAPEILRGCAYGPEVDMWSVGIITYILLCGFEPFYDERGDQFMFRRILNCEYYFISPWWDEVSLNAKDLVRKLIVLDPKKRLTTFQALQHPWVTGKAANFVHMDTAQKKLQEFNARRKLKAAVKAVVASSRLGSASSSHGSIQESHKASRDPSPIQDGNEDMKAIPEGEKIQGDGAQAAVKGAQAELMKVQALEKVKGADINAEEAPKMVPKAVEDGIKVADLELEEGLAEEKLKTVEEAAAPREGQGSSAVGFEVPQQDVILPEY
# [6] = target: Serine/threonine-protein kinase MARK1 (Homo sapiens) (UniProt Q9P0L2); test: Inhibition of human MARK1; conditions: concentration not given here; method in brief: as §1
# Serine/threonine-protein kinase MARK1 (Homo sapiens), sequence (Q9P0L2 whole entry, looked up): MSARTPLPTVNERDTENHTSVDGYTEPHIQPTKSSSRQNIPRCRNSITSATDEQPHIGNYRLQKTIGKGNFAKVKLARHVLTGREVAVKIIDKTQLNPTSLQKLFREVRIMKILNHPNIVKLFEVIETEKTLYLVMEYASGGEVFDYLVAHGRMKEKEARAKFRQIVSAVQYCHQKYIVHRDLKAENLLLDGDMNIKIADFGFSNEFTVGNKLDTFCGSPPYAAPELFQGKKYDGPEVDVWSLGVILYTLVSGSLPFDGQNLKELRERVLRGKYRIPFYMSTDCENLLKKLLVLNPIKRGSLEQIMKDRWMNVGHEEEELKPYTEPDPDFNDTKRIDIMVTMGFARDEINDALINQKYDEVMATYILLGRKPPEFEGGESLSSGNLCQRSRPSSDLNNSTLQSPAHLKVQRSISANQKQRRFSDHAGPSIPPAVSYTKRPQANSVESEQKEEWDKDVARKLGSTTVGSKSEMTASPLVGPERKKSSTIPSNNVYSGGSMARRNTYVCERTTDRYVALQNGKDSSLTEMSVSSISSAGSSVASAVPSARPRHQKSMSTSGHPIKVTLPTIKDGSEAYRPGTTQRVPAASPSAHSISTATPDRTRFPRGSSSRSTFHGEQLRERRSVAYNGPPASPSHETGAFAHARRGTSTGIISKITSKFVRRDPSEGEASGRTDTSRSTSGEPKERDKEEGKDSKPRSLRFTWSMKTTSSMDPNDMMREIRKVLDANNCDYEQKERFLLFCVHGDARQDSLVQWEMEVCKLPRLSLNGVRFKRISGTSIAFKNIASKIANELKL
# [7] = target: Serine/threonine-protein kinase MARK2 (Homo sapiens) (UniProt Q7KZI7); test: Inhibition of human MARK2; conditions: concentration not given here; method in brief: as §1
# Serine/threonine-protein kinase MARK2 (Homo sapiens), sequence (Q7KZI7 whole entry): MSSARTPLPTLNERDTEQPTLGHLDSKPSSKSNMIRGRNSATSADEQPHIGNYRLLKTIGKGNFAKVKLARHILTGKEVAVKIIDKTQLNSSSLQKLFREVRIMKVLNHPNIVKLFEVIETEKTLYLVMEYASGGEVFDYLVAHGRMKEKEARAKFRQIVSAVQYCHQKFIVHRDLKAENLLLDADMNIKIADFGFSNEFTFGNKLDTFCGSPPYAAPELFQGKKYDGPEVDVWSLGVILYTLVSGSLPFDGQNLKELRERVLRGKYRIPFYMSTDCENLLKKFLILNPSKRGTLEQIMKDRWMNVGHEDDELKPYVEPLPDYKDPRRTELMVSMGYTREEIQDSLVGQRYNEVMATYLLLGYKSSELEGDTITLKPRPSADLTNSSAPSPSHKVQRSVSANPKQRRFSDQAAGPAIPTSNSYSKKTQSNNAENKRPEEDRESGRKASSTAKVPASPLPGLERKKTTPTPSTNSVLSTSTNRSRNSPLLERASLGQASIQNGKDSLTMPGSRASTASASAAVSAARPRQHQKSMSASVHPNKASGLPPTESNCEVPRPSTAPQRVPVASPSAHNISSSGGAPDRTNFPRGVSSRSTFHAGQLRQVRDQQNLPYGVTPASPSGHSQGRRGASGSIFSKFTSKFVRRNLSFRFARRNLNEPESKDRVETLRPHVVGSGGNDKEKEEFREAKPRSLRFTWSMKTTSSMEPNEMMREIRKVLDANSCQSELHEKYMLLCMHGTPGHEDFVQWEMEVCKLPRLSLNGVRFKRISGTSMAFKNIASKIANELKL
# [8] = target: G protein-coupled receptor kinase 5 (Homo sapiens) (UniProt P34947); test: Inhibition of human GRK5; conditions: concentration not given here; method in brief: as §1
# G protein-coupled receptor kinase 5 (Homo sapiens), sequence (P34947 whole entry, looked up): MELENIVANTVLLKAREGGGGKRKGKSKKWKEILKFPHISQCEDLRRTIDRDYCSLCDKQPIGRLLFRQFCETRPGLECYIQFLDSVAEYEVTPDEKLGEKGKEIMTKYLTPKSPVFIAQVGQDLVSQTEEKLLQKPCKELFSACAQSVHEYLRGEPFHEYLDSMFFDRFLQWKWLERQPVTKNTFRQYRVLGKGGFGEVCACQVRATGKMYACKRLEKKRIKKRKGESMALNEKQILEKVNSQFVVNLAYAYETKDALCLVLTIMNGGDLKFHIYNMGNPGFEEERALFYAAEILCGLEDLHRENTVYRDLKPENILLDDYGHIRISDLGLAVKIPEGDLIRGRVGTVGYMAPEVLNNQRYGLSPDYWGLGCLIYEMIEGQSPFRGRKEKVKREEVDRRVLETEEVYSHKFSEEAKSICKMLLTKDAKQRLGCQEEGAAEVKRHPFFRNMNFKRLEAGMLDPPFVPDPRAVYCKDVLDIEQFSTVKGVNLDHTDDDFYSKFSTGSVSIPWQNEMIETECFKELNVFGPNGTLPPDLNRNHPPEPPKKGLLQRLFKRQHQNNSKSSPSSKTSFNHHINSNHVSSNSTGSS
# [9] = target: Protein kinase C delta type (Homo sapiens) (UniProt Q05655); test: Inhibition of human PKCdelta; conditions: concentration not given here; method in brief: as §1
# Protein kinase C delta type (Homo sapiens), sequence (Q05655 whole entry, looked up): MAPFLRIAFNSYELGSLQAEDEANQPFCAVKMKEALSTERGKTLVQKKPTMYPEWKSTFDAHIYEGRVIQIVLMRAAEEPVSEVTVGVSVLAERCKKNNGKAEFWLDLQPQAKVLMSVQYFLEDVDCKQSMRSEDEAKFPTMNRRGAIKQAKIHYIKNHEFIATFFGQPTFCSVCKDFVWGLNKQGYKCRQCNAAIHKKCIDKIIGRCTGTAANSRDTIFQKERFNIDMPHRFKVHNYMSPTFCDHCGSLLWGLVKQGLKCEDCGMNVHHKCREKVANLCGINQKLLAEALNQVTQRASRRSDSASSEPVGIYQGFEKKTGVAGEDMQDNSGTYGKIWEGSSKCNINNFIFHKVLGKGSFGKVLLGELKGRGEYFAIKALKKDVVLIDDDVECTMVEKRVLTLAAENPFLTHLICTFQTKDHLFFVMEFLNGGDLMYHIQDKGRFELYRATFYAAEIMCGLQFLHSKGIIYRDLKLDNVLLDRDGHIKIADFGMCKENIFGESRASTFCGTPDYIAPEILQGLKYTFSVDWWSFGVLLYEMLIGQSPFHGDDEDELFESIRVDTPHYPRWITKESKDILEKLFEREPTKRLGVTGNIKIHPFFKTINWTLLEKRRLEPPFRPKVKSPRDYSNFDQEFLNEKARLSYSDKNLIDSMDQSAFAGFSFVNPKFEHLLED
# [10] = target: T2, Protein kinase C epsilon type (Homo sapiens) (UniProt Q02156); test: Inhibition of PKCepsilon; conditions: concentration not given here
# T2 sequence (whole entry): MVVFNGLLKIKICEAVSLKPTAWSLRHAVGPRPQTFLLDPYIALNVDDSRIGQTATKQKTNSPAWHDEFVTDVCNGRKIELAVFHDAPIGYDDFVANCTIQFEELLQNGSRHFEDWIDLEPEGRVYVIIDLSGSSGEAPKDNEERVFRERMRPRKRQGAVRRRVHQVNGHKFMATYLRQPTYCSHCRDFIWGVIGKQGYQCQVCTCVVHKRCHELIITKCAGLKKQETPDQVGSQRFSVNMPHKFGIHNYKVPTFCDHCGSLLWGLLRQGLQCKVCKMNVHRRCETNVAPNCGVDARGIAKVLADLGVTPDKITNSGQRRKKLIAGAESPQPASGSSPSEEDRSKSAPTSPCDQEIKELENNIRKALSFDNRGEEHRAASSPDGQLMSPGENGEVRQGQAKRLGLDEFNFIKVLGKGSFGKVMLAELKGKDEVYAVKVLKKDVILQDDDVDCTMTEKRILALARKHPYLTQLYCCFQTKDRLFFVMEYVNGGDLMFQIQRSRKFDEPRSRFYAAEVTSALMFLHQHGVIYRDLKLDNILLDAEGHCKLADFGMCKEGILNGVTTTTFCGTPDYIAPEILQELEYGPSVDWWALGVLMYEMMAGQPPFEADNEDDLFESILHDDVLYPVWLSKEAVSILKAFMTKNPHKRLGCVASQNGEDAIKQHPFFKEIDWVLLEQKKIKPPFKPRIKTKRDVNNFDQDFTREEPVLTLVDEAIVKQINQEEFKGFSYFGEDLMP
# [11] = target: T3, Serine/threonine-protein kinase D1 (Homo sapiens, UniProt Q15139); test: Inhibition of PKD1 by TR-FRET assay
# T3 sequence (Q15139 whole entry): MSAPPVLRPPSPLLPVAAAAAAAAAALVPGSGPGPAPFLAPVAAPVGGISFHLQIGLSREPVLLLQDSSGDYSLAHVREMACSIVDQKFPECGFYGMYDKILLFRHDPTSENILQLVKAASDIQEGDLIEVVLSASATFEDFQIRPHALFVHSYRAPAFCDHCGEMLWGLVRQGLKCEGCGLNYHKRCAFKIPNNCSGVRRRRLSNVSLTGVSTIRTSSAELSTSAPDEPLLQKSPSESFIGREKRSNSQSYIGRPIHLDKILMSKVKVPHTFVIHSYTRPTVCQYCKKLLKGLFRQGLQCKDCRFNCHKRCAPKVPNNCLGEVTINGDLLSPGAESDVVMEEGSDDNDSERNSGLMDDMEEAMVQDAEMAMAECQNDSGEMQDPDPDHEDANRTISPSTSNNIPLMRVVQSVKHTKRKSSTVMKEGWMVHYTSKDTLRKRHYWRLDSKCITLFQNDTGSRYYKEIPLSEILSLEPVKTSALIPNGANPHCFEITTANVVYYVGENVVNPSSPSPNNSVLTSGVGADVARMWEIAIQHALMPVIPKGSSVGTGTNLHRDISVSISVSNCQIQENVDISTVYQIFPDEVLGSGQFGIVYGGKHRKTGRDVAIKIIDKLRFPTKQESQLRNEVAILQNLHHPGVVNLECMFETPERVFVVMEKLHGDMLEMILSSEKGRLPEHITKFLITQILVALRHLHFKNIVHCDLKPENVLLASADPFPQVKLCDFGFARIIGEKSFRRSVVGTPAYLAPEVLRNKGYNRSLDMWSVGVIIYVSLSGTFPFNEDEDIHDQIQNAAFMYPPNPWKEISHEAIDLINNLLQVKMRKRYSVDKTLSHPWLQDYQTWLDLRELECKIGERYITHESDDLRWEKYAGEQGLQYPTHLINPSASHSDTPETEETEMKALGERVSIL
# Method in brief: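 Full-length wild-type PKD1 expressed and purified from Sf9 cells, 0.2 μg/mL, in 35 mM Tris-HCl pH 7.5, 5 mM MgCl2, 0.02% Tween-20, 20 μM ATP, 1 mM DTT. Reaction started with 2 μM biotinylated syntide-2 and run 50 min at room temperature. Stopped with EDTA plus europium anti-rabbit IgG, anti-phospho-syntide-2 antibody and streptavidin-APC. LANCE TR-FRET 665/615 ratio read after 1 h. 11-point curves in triplicate gave IC50.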
# [12] = target: T3, Serine/threonine-protein kinase D1; test: Inhibition of PKD1 assessed as inhibition of HDAC5 neuclear export
# Method in brief: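 Neonatal rat ventricular myocytes infected with adenovirus encoding GFP-HDAC5 and plated on gelatin-coated wells. Cells exposed to compound and stimulated with PGF2α for 2 h, then fixed. Cytoplasmic versus nuclear GFP intensity quantified by high-content imaging.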
# [13] = target: T4, Serine/threonine-protein kinase D2 (Homo sapiens, UniProt Q9BZL6); test: Inhibition of PKD2 by TR-FRET assay
# T4 sequence (Q9BZL6 whole entry): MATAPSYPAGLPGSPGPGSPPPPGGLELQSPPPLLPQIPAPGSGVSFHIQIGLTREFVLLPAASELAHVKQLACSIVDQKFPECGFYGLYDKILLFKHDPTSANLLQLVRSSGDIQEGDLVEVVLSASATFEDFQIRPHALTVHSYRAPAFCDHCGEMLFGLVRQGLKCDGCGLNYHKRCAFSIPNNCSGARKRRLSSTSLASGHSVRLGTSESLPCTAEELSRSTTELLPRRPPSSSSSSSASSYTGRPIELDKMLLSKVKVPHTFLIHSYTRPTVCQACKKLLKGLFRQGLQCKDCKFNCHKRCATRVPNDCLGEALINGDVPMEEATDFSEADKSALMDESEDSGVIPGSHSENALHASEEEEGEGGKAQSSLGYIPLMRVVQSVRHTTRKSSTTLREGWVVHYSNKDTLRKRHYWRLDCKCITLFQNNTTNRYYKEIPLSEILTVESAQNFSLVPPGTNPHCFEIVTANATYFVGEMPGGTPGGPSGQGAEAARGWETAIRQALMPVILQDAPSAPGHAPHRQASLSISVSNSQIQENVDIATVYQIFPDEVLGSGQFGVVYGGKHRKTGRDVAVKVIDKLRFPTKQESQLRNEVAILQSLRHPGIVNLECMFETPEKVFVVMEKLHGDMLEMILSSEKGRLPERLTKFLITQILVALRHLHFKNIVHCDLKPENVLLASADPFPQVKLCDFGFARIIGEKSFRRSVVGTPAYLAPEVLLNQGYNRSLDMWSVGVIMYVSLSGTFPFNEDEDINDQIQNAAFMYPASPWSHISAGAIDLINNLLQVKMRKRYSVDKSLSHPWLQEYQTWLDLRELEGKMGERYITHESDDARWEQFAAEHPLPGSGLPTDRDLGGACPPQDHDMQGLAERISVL
# Caco-2 = test: Ratio of permeability from basolateral to apical side to apical to basolateral side in human Caco-2 cells; format: ADME, cell-based
AUC(0-t) at 8 h [1],half-life [2],inhibition [3],inhibition [4],inhibition [5],inhibition [6],inhibition [7],inhibition [8],inhibition [9],inhibition [10],pIC50 [11],pEC50 [12],pIC50 [13],Ratio (Caco-2),Compound
0.19 µM·h,5.2 h,11%,80%,1%,82%,83%,5%,51%,34%,,,,,c1cc2c(N3CCNCC3)nc(-c3ccnc(NC4CCCCC4)c3)cc2cn1
,,,,,,,,,,7.74,7.18,6.89,0.44,N#Cc1cc(-c2ccnc(NC3CCCCC3)c2)nc(N2CCNCC2)c1

# — ChEMBL document CHEMBL1212911, “Identification of potent and selective amidobipyridyl inhibitors of protein kinase D” (J Med Chem, 2010)
